Measurements from ChEMBL document CHEMBL1137696, “Preparation and in vitro evaluation of benzylsulfanyl benzoxazole derivatives as potential antituberculosis agents” (2009).
In brackets after ≈: the same amount, converted by molar mass.

Key:
Type in all cases: functional
[1] = test system: Mycobacterium kansasii; experiment: Antimycobacterial activity against Mycobacterium kansasii CNCTC My 235/80 after 14 days by micromethod; settings: CNCTC My 235/80, 336 h
In short: (§1)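 Micromethod MIC in Šula semisynthetic medium, with compounds added as DMSO solutions at 1000, 500, 250, 125, 62, 32, 16, 8, 4 and 2 µmol/L. Cultures were incubated at 37 °C, and M. kansasii was read at 7, 14 and 21 days. MIC is the lowest concentration at which mycobacterial growth was inhibited. INH served as standard. Strain 6509/96 was a clinical isolate.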

[2] = test system: Mycobacterium kansasii; experiment: Antimycobacterial activity against Mycobacterium kansasii 6509/96 after 7 days by micromethod; settings: 6509/96, 168 h; in short: as §1
[3] = test system: Mycobacterium kansasii; experiment: Antimycobacterial activity against Mycobacterium kansasii CNCTC My 235/80 after 7 days by micromethod; settings: CNCTC My 235/80, 168 h; in short: as §1
[4] = test system: Mycobacterium kansasii; experiment: Antimycobacterial activity against Mycobacterium kansasii 6509/96 after 21 days by micromethod; settings: 6509/96, 504 h; in short: as §1
[5] = test system: Mycobacterium tuberculosis; experiment: Antimycobacterial activity against Mycobacterium tuberculosis CNCTC My 331/88 after 21 days by micromethod; settings: CNCTC My 331/88, 504 h
In short: (§2)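 MIC by micromethod in Šula semisynthetic medium. Compounds added as DMSO solutions at 1000, 500, 250, 125, 62, 32, 16, 8, 4 and 2 µmol/L. Incubated at 37 °C and read at 14 and 21 days. MIC taken as the lowest concentration that inhibited mycobacterial growth, expressed in µmol/L. INH run as standard. Strains from CNCTC.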

[6] = test system: Mycobacterium avium; experiment: Antimycobacterial activity against Mycobacterium avium CNCTC My 330/88 after 21 days by micromethod; settings: CNCTC My 330/88, 504 h; in short: as §2
[7] = test system: Mycobacterium tuberculosis; experiment: Antimycobacterial activity against Mycobacterium tuberculosis CNCTC My 331/88 after 14 days by micromethod; settings: CNCTC My 331/88, 336 h; in short: as §2
[8] = test system: Mycobacterium kansasii; experiment: Antimycobacterial activity against Mycobacterium kansasii 6509/96 after 14 days by micromethod; settings: 6509/96, 336 h; in short: as §1
[9] = test system: Mycobacterium kansasii; experiment: Antimycobacterial activity against Mycobacterium kansasii CNCTC My 235/80 after 21 days by micromethod; settings: CNCTC My 235/80, 504 h; in short: as §1
[10] = test system: Mycobacterium avium; experiment: Antimycobacterial activity against Mycobacterium avium CNCTC My 330/88 after 14 days by micromethod; settings: CNCTC My 330/88, 336 h; in short: as §2

Row | SMILES | MIC [1] [µM] | MIC [2] [µM] | MIC [3] [µM] | MIC [4] [µM] | MIC [5] [µM] | MIC [6] [µM] | MIC [7] [µM] | MIC [8] [µM] | MIC [9] [µM] | MIC [10] [µM]
1 | N#Cc1ccc(CSc2nc3ccccc3o2)cc1 | 32 (≈ 8.52 µg/mL) | 16 (≈ 4.26 µg/mL) | 32 (≈ 8.52 µg/mL) | > 32 | > 62 | 62 (≈ 16.5 µg/mL) | > 62 | 32 (≈ 8.52 µg/mL) | > 32 | 62 (≈ 16.5 µg/mL)
2 | COc1ccc(CSc2nc3ccccc3o2)cc1 | 32 (≈ 8.68 µg/mL) | 32 (≈ 8.68 µg/mL) | 32 (≈ 8.68 µg/mL) | 62 (≈ 16.8 µg/mL) | 125 (≈ 33.9 µg/mL) | 62 (≈ 16.8 µg/mL) | 62 (≈ 16.8 µg/mL) | 32 (≈ 8.68 µg/mL) | 62 (≈ 16.8 µg/mL) | 32 (≈ 8.68 µg/mL)
3 | Clc1cccc(CSc2nc3ccccc3o2)c1 | 32 (≈ 8.82 µg/mL) | 32 (≈ 8.82 µg/mL) | 32 (≈ 8.82 µg/mL) | 62 (≈ 17.1 µg/mL) | 125 (≈ 34.5 µg/mL) | 32 (≈ 8.82 µg/mL) | 62 (≈ 17.1 µg/mL) | 32 (≈ 8.82 µg/mL) | 62 (≈ 17.1 µg/mL) | 32 (≈ 8.82 µg/mL)
4 | O=[N+]([O-])c1ccccc1CSc1nc2ccccc2o1 | 125 (≈ 35.8 µg/mL) | 62 (≈ 17.8 µg/mL) | 125 (≈ 35.8 µg/mL) | > 62 | > 250 | > 125 | > 250 | > 62 | > 125 | > 125
5 | Clc1ccccc1CSc1nc2ccccc2o1 | 32 (≈ 8.82 µg/mL) | 62 (≈ 17.1 µg/mL) | 32 (≈ 8.82 µg/mL) | 125 (≈ 34.5 µg/mL) | > 250 | 125 (≈ 34.5 µg/mL) | > 250 | 62 (≈ 17.1 µg/mL) | 62 (≈ 17.1 µg/mL) | 125 (≈ 34.5 µg/mL)
6 | Cc1cccc(CSc2nc3ccccc3o2)c1 | 125 (≈ 31.9 µg/mL) | 125 (≈ 31.9 µg/mL) | 125 (≈ 31.9 µg/mL) | 250 (≈ 63.8 µg/mL) | 500 (≈ 128 µg/mL) | 125 (≈ 31.9 µg/mL) | 250 (≈ 63.8 µg/mL) | 125 (≈ 31.9 µg/mL) | 500 (≈ 128 µg/mL) | 62 (≈ 15.8 µg/mL)
7 | Clc1ccc(CSc2nc3ccccc3o2)cc1Cl | 62 (≈ 19.2 µg/mL) | 62 (≈ 19.2 µg/mL) | 32 (≈ 9.93 µg/mL) | 125 (≈ 38.8 µg/mL) | > 250 | 62 (≈ 19.2 µg/mL) | > 125 | 62 (≈ 19.2 µg/mL) | 125 (≈ 38.8 µg/mL) | 62 (≈ 19.2 µg/mL)
8 | FC(F)(F)c1ccc(CSc2nc3ccccc3o2)cc1 | 62 (≈ 19.2 µg/mL) | 16 (≈ 4.95 µg/mL) | 32 (≈ 9.9 µg/mL) | 62 (≈ 19.2 µg/mL) | 125 (≈ 38.7 µg/mL) | 62 (≈ 19.2 µg/mL) | 125 (≈ 38.7 µg/mL) | 32 (≈ 9.9 µg/mL) | 125 (≈ 38.7 µg/mL) | 62 (≈ 19.2 µg/mL)
9 | NNC(=O)c1ccncc1 [ISONIAZID] | > 250 | 2 (≈ 0.274 µg/mL) | > 250 | 4 (≈ 0.549 µg/mL) | 1 (≈ 0.137 µg/mL) | > 250 | 0.5 (≈ 0.0686 µg/mL) | 2 (≈ 0.274 µg/mL) | > 250 | > 250
10 | O=[N+]([O-])c1cccc(F)c1CSc1nc2ccccc2o1 | > 32 | 32 (≈ 9.74 µg/mL) | > 32 | > 62 | > 62 | 125 (≈ 38 µg/mL) | > 62 | > 32 | > 32 | 62 (≈ 18.9 µg/mL)
11 | c1ccc(CSc2nc3ccccc3o2)cc1 | 250 (≈ 60.3 µg/mL) | 32 (≈ 7.72 µg/mL) | 125 (≈ 30.2 µg/mL) | 250 (≈ 60.3 µg/mL) | 500 (≈ 121 µg/mL) | 125 (≈ 30.2 µg/mL) | 250 (≈ 60.3 µg/mL) | 125 (≈ 30.2 µg/mL) | 250 (≈ 60.3 µg/mL) | 62 (≈ 15 µg/mL)
12 | FC(F)(F)c1cc(CSc2nc3ccccc3o2)cc(C(F)(F)F)c1 | 62 (≈ 23.4 µg/mL) | 32 (≈ 12.1 µg/mL) | 62 (≈ 23.4 µg/mL) | 62 (≈ 23.4 µg/mL) | 125 (≈ 47.2 µg/mL) | > 125 | 62 (≈ 23.4 µg/mL) | 32 (≈ 12.1 µg/mL) | 125 (≈ 47.2 µg/mL) | > 125
13 | FC(F)(F)c1cccc(CSc2nc3ccccc3o2)c1 | 32 (≈ 9.9 µg/mL) | 32 (≈ 9.9 µg/mL) | 32 (≈ 9.9 µg/mL) | 62 (≈ 19.2 µg/mL) | 125 (≈ 38.7 µg/mL) | 32 (≈ 9.9 µg/mL) | 62 (≈ 19.2 µg/mL) | 32 (≈ 9.9 µg/mL) | 62 (≈ 19.2 µg/mL) | 32 (≈ 9.9 µg/mL)
14 | O=[N+]([O-])c1ccc(CSc2nc3ccccc3o2)cc1 | 32 (≈ 9.16 µg/mL) | 32 (≈ 9.16 µg/mL) | 32 (≈ 9.16 µg/mL) | > 32 | > 125 | > 62 | > 62 | 32 (≈ 9.16 µg/mL) | > 62 | > 32
15 | Sc1nc2ccccc2o1 | 1000 (≈ 151 µg/mL) | 250 (≈ 37.8 µg/mL) | 500 (≈ 75.6 µg/mL) | 1000 (≈ 151 µg/mL) | 500 (≈ 75.6 µg/mL) | 500 (≈ 75.6 µg/mL) | 500 (≈ 75.6 µg/mL) | 500 (≈ 75.6 µg/mL) | 1000 (≈ 151 µg/mL) | 250 (≈ 37.8 µg/mL)
16 | Fc1cccc(Cl)c1CSc1nc2ccccc2o1 | 32 (≈ 9.4 µg/mL) | 32 (≈ 9.4 µg/mL) | 32 (≈ 9.4 µg/mL) | 62 (≈ 18.2 µg/mL) | 125 (≈ 36.7 µg/mL) | 62 (≈ 18.2 µg/mL) | 62 (≈ 18.2 µg/mL) | 32 (≈ 9.4 µg/mL) | 62 (≈ 18.2 µg/mL) | 62 (≈ 18.2 µg/mL)
17 | Fc1ccccc1CSc1nc2ccccc2o1 | 32 (≈ 8.3 µg/mL) | 32 (≈ 8.3 µg/mL) | 32 (≈ 8.3 µg/mL) | 62 (≈ 16.1 µg/mL) | 250 (≈ 64.8 µg/mL) | 62 (≈ 16.1 µg/mL) | 125 (≈ 32.4 µg/mL) | 32 (≈ 8.3 µg/mL) | 62 (≈ 16.1 µg/mL) | 62 (≈ 16.1 µg/mL)
18 | Cc1ccc(CSc2nc3ccccc3o2)cc1 | 62 (≈ 15.8 µg/mL) | 62 (≈ 15.8 µg/mL) | 62 (≈ 15.8 µg/mL) | 125 (≈ 31.9 µg/mL) | > 500 | 62 (≈ 15.8 µg/mL) | > 500 | 62 (≈ 15.8 µg/mL) | 125 (≈ 31.9 µg/mL) | 32 (≈ 8.17 µg/mL)
19 | O=[N+]([O-])c1cccc(CSc2nc3ccccc3o2)c1 | > 32 | 32 (≈ 9.16 µg/mL) | 32 (≈ 9.16 µg/mL) | > 32 | 125 (≈ 35.8 µg/mL) | > 62 | > 62 | 32 (≈ 9.16 µg/mL) | > 32 | > 32
20 | N#Cc1cccc(CSc2nc3ccccc3o2)c1 | 62 (≈ 16.5 µg/mL) | 32 (≈ 8.52 µg/mL) | 32 (≈ 8.52 µg/mL) | 62 (≈ 16.5 µg/mL) | 125 (≈ 33.3 µg/mL) | 62 (≈ 16.5 µg/mL) | 125 (≈ 33.3 µg/mL) | 62 (≈ 16.5 µg/mL) | 125 (≈ 33.3 µg/mL) | 62 (≈ 16.5 µg/mL)
21 | Fc1ccc(CSc2nc3ccccc3o2)cc1F | 125 (≈ 34.7 µg/mL) | 32 (≈ 8.87 µg/mL) | 62 (≈ 17.2 µg/mL) | 125 (≈ 34.7 µg/mL) | 125 (≈ 34.7 µg/mL) | 125 (≈ 34.7 µg/mL) | 125 (≈ 34.7 µg/mL) | 62 (≈ 17.2 µg/mL) | 125 (≈ 34.7 µg/mL) | 62 (≈ 17.2 µg/mL)
